Reference: ChEMBL document CHEMBL3826943, “Design, synthesis and evaluation of 6-aryl-indenoisoquinolone derivatives dual targeting ERα and VEGFR-2 as anti-breast cancer agents” (Eur J Med Chem, 2016)
The source made the active and inactive calls. The calls are words filed in the database; no cut-off is given here.

Key:
[1] = system: MDA-MB-231; experiment: Antiproliferative activity against human MDA-MB-231 cells incubated for 48 hrs by MTT assay; type: functional, cell-based; conditions: MDA-MB-231, 48 h
Method in brief: (§1)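 Cells kept in RPMI1640 with 10% FBS, penicillin/streptomycin, 37 °C, 5% CO2. Seeded at 1×10^5/mL, allowed 24 h, then exposed to compound at 1×10^-4, 1×10^-5, 1×10^-6 and 1×10^-7 mol/L for 48 h; controls got medium with 1% DMSO. MTT added for 4 h in the dark, formazan dissolved in DMSO, absorbance at 490 nm used for IC50.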

[2] = biological target: T1, Vascular endothelial growth factor receptor 2 (Homo sapiens, UniProt P35968)
[3] = system: MCF7; experiment: Antiproliferative activity against human MCF7 cells incubated for 48 hrs by MTT assay; type: functional, cell-based; conditions: MCF7, 48 h; method in brief: as §1
[4] = biological target: T2, Estrogen receptor (Homo sapiens, UniProt P03372); experiment: Displacement of fluorescein-labeled estrogen ligand from recombinant ER-alpha (unknown origin) incubated for 2 hrs by fluorescence polarization assay
T2 sequence (P03372 whole entry): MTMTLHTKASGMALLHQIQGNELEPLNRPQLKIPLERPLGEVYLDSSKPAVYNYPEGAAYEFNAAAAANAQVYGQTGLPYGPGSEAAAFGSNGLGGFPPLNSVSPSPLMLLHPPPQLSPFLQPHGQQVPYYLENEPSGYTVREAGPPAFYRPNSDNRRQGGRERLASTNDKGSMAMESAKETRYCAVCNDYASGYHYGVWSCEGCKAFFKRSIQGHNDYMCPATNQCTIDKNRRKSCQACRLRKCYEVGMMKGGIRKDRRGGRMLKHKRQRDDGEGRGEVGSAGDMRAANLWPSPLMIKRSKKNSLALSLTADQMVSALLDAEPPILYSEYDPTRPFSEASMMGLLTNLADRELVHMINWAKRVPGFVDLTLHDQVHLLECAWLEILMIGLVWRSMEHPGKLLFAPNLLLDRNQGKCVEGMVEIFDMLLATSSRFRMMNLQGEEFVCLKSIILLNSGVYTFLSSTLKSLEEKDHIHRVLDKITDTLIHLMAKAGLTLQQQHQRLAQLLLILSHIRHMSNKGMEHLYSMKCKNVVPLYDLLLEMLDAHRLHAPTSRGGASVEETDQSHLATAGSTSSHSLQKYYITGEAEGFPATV

[5] = system: Ishikawa; experiment: Antiproliferative activity against human Ishikawa cells incubated for 48 hrs by MTT assay; type: functional, cell-based; method in brief: as §1
[6] = system: HUVEC; experiment: Antiangiogenic activity in HUVEC assessed as inhibition of cell proliferation incubated for 48 hrs by MTT assay; type: functional, cell-based; conditions: Homo sapiens; method in brief: as §1
[7] = biological target: T1, Vascular endothelial growth factor receptor 2; experiment: Inhibition of VEGFR2 in human MCF7 cells assessed as reduction in expression of phosphorylated VEGFR2 at 0.25 to 1 uM incubated for 24 hrs by Western blot analysis; type: cell-based
Method in brief: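 MCF-7 cells treated 24 h, lysed on ice, protein quantified by BCA, equal loads separated on 12% SDS-PAGE and blotted to PVDF. Probed for p-VEGFR-2 and total VEGFR-2 overnight at 4 °C, HRP secondary 1 h at 37 °C, chemiluminescence on film. VEGFR-2 phosphorylation rate by densitometry, mean ± SD (n=3).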

[8] = biological target: T1, Vascular endothelial growth factor receptor 2; conditions: MCF7, at 1 µM
[9] = biological target: T1, Vascular endothelial growth factor receptor 2; conditions: MCF7, at 1 µM; remark: listed apart in the source
[10] = biological target: T1, Vascular endothelial growth factor receptor 2; conditions: HUVEC, at 1 µM
[11] = biological target: T1, Vascular endothelial growth factor receptor 2; experiment: Inhibition of VEGFR2 in HUVEC assessed as reduction in expression of phosphorylated VEGFR2 incubated for 24 hrs by Western blot analysis; type: cell-based
Method in brief: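 HUVEC treated 24 h, washed with PBS, lysed on ice in Tris/SDS/glycerol/β-mercaptoethanol buffer. Protein measured by BCA, equal amounts run on 12% SDS-PAGE, semi-dry transfer to PVDF. Primary antibodies (p-VEGFR-2, VEGFR-2) overnight at 4 °C, HRP secondary 1 h at 37 °C, ECL detection. Phosphorylation rate by densitometry, mean ± SD, n=3.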

T1 sequence (P35968 whole entry): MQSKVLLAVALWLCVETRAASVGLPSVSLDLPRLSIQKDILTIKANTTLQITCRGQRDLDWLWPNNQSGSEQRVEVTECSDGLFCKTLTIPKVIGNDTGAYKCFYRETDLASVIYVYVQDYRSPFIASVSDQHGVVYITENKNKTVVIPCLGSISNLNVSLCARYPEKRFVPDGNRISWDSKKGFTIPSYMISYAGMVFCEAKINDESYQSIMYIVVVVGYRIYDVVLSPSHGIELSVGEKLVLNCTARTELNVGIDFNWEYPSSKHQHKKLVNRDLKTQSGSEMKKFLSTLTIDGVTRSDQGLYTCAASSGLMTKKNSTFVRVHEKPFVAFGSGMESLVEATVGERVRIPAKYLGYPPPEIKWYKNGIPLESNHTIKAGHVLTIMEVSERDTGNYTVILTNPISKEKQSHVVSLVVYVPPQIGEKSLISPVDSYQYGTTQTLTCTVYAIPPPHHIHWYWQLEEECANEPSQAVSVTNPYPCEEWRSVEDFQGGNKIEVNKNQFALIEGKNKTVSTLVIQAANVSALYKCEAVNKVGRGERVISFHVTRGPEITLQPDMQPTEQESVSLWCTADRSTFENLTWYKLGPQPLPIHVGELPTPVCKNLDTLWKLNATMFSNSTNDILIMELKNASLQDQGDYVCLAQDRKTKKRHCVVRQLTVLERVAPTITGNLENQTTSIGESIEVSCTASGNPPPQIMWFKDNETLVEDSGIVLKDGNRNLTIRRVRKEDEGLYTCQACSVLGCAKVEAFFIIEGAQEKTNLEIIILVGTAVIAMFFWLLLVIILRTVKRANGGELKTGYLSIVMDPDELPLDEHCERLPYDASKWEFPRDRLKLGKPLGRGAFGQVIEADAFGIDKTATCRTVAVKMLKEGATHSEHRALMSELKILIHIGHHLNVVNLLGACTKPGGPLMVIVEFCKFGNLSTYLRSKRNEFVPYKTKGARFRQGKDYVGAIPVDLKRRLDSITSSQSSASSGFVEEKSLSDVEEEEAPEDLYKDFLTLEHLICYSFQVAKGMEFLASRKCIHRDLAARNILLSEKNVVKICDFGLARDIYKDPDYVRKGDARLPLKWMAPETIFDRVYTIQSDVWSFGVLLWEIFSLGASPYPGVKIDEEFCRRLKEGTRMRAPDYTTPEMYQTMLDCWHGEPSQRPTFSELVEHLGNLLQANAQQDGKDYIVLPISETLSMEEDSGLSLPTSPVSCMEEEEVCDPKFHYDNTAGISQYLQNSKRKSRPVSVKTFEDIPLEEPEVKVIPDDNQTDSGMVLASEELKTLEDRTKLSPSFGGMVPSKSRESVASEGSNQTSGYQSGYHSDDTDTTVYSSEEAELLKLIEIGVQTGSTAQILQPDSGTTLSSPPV

Structure (SMILES) | IC50 [1] [µM] | IC50 [2] | IC50 [3] [µM] | IC50 [4] [µM] | IC50 ([2]; read-out: IC50) [µM] | inhibition [7] | inhibition [8] | inhibition [9] | inhibition [10] | inhibition [11] | IC50 [5] [µM] | IC50 [6] [µM]
O=C1c2cc(O)ccc2-c2c1c1ccc(O)cc1c(=O)n2-c1ccc(OCCN2CCCC2)cc1 | 0.5 | – | 1.2 | 7.2 | 0.099 | Active | Active | Active | Active | Dose-dependent effect | 8.2 | 0.8
COc1ccc2c(c1)C(=O)c1c-2n(-c2ccc(OCCCN3CCOCC3)cc2)c(=O)c2cc(OC)ccc12 | > 100 | Not Active | > 100 | > 100 | – | – | – | – | – | – | > 100 | > 100
O=C1c2cc(O)ccc2-c2c1c1ccc(O)cc1c(=O)n2-c1ccc(OCCN2CCCCC2)cc1 | 0.8 | – | 1.1 | 3.4 | 0.25 | – | – | – | – | – | 4.3 | 1.3
COc1ccc2c(c1)C(=O)c1c-2n(-c2ccc(OCCN3CCCCC3)cc2)c(=O)c2cc(OC)ccc12 | 2.8 | Not Active | 0.3 | 24.9 | – | – | – | – | – | – | 9.6 | > 100
CC/C(=C(\c1ccccc1)c1ccc(OCCN(C)C)cc1)c1ccccc1 [TAMOXIFEN] | 13.9 | – | 5.3 | – | – | – | – | – | – | – | 6 | –
O=C1c2cc(O)ccc2-c2c1c1ccc(O)cc1c(=O)n2-c1ccc(OCCN2CCOCC2)cc1 | > 100 | Not Active | > 100 | 19.8 | – | – | – | – | – | – | > 100 | > 100
COc1ccc2c(c1)C(=O)c1c-2n(-c2ccc(OCCN3CCOCC3)cc2)c(=O)c2cc(OC)ccc12 | > 100 | Not Active | > 100 | > 100 | – | – | – | – | – | – | > 100 | > 100
CN1CCN(CCOc2ccc(-n3c4c(c5ccc(O)cc5c3=O)C(=O)c3cc(O)ccc3-4)cc2)CC1 | 4.1 | Not Active | 2.5 | 10.6 | – | – | – | – | – | – | 6.1 | 1.1
COc1ccc2c(c1)C(=O)c1c-2n(-c2ccc(OCCN3CCN(C)CC3)cc2)c(=O)c2cc(OC)ccc12 | > 100 | Not Active | 1.1 | 23.3 | – | – | – | – | – | – | 10.9 | 12
CCN(CC)CCOc1ccc(-n2c3c(c4ccc(O)cc4c2=O)C(=O)c2cc(O)ccc2-3)cc1 | 1 | – | 0.8 | 6.7 | 0.12 | – | – | – | – | – | 4 | 1.8
CCN(CC)CCNC(=O)c1c(C)[nH]c(/C=C2\C(=O)Nc3ccc(F)cc32)c1C [SUNITINIB] | – | – | – | – | – | – | – | – | – | – | – | 0.8
COc1ccc2c(c1)C(=O)c1c-2n(-c2ccc(OCCN3CCCC3)cc2)c(=O)c2cc(OC)ccc12 | 0.7 | Not Active | 0.7 | 17.7 | – | – | – | – | – | – | 8.7 | > 100
CN(C)CCOc1ccc(-n2c3c(c4ccc(O)cc4c2=O)C(=O)c2cc(O)ccc2-3)cc1 | 3.3 | – | 3.8 | 7.6 | 0.33 | – | – | – | – | – | 5.1 | 4.6

Continued, in another order:

IC50 [1] [µM] | IC50 [2] | IC50 [3] [µM] | IC50 [4] [µM] | IC50 ([2]; read-out: IC50) [µM] | inhibition [7] | inhibition [8] | inhibition [9] | inhibition [10] | inhibition [11] | Structure (SMILES) | IC50 [5] [µM] | IC50 [6] [µM]
1.5 | Not Active | 2.3 | 39.8 | – | – | – | – | – | – | CCN(CC)CCCOc1ccc(-n2c3c(c4ccc(OC)cc4c2=O)C(=O)c2cc(OC)ccc2-3)cc1 | 4.1 | 16
0.6 | Not Active | 1.4 | 39.4 | – | – | – | – | – | – | COc1ccc2c(c1)C(=O)c1c-2n(-c2ccc(OCCCN(C)C)cc2)c(=O)c2cc(OC)ccc12 | 9.6 | 25
21.7 | Not Active | 7.8 | 38.3 | – | – | – | – | – | – | COc1ccc2c(c1)C(=O)c1c-2n(-c2ccc(OCCCN3CCCCC3)cc2)c(=O)c2cc(OC)ccc12 | 4.5 | > 100
3 | Not Active | 3.2 | 40.3 | – | – | – | – | – | – | COc1ccc2c(c1)C(=O)c1c-2n(-c2ccc(OCCCN3CCCC3)cc2)c(=O)c2cc(OC)ccc12 | 12.8 | 5.1
1.1 | – | 1.1 | 24.4 | 3.9 | – | – | – | – | – | COc1ccc2c(c1)C(=O)c1c-2n(-c2ccc(OCCN(C)C)cc2)c(=O)c2cc(OC)ccc12 | 10.6 | 35.6
> 100 | Not Active | > 100 | 35.2 | – | – | – | – | – | – | COc1ccc2c(c1)C(=O)c1c-2n(-c2ccc(OCCCN3CCN(C)CC3)cc2)c(=O)c2cc(OC)ccc12 | > 100 | > 100
1.3 | – | 0.7 | 18.7 | 1.03 | – | – | – | – | – | CCN(CC)CCOc1ccc(-n2c3c(c4ccc(OC)cc4c2=O)C(=O)c2cc(OC)ccc2-3)cc1 | 6.7 | 11.4
